Measured values collected from several papers.
Each line is one published result; the experiments were not run side by side. pKi: −log10 of the molar value.
TMEM97: Sigma intracellular receptor 2 (TMEM97, Homo sapiens, UniProt Q5BJF2)
lecB: Fucose-binding lectin PA-IIL (lecB, Pseudomonas aeruginosa, UniProt Q9HYN5)
CHRM3: Muscarinic acetylcholine receptor M3 (CHRM3, Homo sapiens, UniProt P20309)
SIGMAR1: Sigma non-opioid intracellular receptor 1 (SIGMAR1, Cavia porcellus, UniProt Q60492)

| SMILES | target | read-out | action | method | notes | pKi |
| --- | --- | --- | --- | --- | --- | --- |
| CN(C)CCCN1c2ccccc2CCc2ccc(Cl)cc21 | TMEM97 | ligand displacement |  | radioligand |  | 6.70 |
| CC(C)C[C@H](NC(=O)CNC(=O)[C@H](C)NC(=O)c1ccc(S(=O)(=O)NC[C@H]2O[C@@H](C)[C@@H](O)[C@@H](O)[C@@H]2O)cc1)C(=O)N[C@@H](C)C(=O)N1CCN(c2cc3c(cc2F)c(=O)c(C(=O)O)cn3C2CC2)CC1 | lecB | ligand displacement |  | FP |  | 5.72 |
| CCN(CC)CCO[C@H]1CC[C@@]2(C)C(=CC[C@@H]3[C@@H]2CC[C@]2(C)C(=O)CC[C@@H]32)C1 | TMEM97 | ligand displacement |  | radioligand |  | 7.71 |
| Cn1cc(-c2cccc(N3CCc4c(sc5c4CC(C)(C)C5)C3=O)c2CO)cc(Nc2ccncn2)c1=O | Ephrin type-A receptor 7 (EPHA7, Homo sapiens, UniProt Q15375) | cell-free assay |  |  |  | 6.26 |
| c1cc(N2CCNCC2)c2cc[nH]c2c1 | CHRM3 | ligand displacement |  | radioligand | cell membranes | < 4.50 |
| COCCCN1CCN(c2ccccc2OC)CC1 | Alpha-1D adrenergic receptor (ADRA1D, Homo sapiens, UniProt P25100) | cell-free assay |  |  |  | 6.77 |
| Cc1ncc(C)n2nc(/C=C/c3nc(N4CCCC4)cc(N4CCOCC4)n3)nc12 | cAMP and cAMP-inhibited cGMP 3',5'-cyclic phosphodiesterase 10A (Pde10a, Rattus norvegicus, UniProt Q9QYJ6) | enzyme activity | inhibitor | TR-FRET |  | 9.23 |
| CC(C)C[C@H](NC(=O)CNC(=O)[C@H](C)NC(=O)c1ccc(S(=O)(=O)NC[C@H]2O[C@@H](C)[C@@H](O)[C@@H](O)[C@@H]2O)cc1)C(=O)N[C@@H](C)C(=O)NC[C@@H]1CCN(c2cc3c(cc2F)c(=O)c(C(=O)O)cn3C2CC2)C1 | lecB | ligand displacement |  | FP |  | 5.75 |
| C[C@H](N)Cn1ncc2ccc3c(c21)CCCO3 | 5-hydroxytryptamine receptor 1B (Htr1b, Rattus norvegicus, UniProt P28564) | ligand displacement |  | radioligand |  | 5.25 |
| CC1=NC2(CCN(C)CC2)C(=O)N(c2c(C)cccc2C)C1=O | SIGMAR1 | cell-free assay |  |  |  | 8.10 |
| NC1C(O)C(O)C(O)C1O (stereo not drawn) | Alpha-mannosidase 2 (Drosophila melanogaster, UniProt Q24451) | enzyme activity | inhibitor | fluorescence |  | 4.00 |
| CN1[C@@H]2CC[C@H]1C[C@@H](OC(c1ccccc1)c1ccccc1)C2 | TMEM97 | ligand displacement |  | radioligand |  | 7.20 |
| CC(C)[C@]1(O)[C@H](O)[C@@H]2O[C@]23[C@]2(O[C@H]2C[C@H]2C4=C(CC[C@@]23C)C(=O)OC4)[C@@H]1O | dCTP pyrophosphatase 1 (Homo sapiens, UniProt Q9H773) | enzyme activity | inhibitor |  |  | 4.07 |
| CN1CCN(C2=Nc3ccccc3Oc3ccc(Cl)cc32)CC1 | TMEM97 | ligand displacement |  | radioligand |  | 5.46 |
| Cc1cc(N2CCNCC2)nc2ccccc12 | CHRM3 | ligand displacement |  | radioligand | cell membranes | 4.50 |
| COc1cc2c(cc1OC)CN(CCc1ccc(NC(=O)c3cccc4c(=O)c5cccc(OC)c5[nH]c34)cc1)CC2 | TMEM97 | ligand displacement |  | radioligand |  | 7.11 |
| CC(C)[C@@H](Nc1nc(Cl)nc2c1ncn2[C@H]1[C@H](O)[C@H](O)[C@]2(CN=[N+]=[N-])C[C@H]12)C1CC1 | Alpha-2B adrenergic receptor (ADRA2B, Homo sapiens, UniProt P18089) | ligand displacement |  | radioligand |  | < 5.14 |
| CCN(CC)CCNC(=O)c1ccc(F)cc1 | SIGMAR1 | ligand displacement |  | radioligand | cell membranes | 5.05 |
